This note sets out measurements from ChEMBL document CHEMBL4354873, “Rationally Designed Small-Molecule Inhibitors Targeting an Unconventional Pocket on the TLR8 Protein-Protein Interface” (J Med Chem, 2020).

In data set [1] the target is T1, Toll-like receptor 8 (Homo sapiens) (UniProt Q9NR97).
T1 sequence (whole entry): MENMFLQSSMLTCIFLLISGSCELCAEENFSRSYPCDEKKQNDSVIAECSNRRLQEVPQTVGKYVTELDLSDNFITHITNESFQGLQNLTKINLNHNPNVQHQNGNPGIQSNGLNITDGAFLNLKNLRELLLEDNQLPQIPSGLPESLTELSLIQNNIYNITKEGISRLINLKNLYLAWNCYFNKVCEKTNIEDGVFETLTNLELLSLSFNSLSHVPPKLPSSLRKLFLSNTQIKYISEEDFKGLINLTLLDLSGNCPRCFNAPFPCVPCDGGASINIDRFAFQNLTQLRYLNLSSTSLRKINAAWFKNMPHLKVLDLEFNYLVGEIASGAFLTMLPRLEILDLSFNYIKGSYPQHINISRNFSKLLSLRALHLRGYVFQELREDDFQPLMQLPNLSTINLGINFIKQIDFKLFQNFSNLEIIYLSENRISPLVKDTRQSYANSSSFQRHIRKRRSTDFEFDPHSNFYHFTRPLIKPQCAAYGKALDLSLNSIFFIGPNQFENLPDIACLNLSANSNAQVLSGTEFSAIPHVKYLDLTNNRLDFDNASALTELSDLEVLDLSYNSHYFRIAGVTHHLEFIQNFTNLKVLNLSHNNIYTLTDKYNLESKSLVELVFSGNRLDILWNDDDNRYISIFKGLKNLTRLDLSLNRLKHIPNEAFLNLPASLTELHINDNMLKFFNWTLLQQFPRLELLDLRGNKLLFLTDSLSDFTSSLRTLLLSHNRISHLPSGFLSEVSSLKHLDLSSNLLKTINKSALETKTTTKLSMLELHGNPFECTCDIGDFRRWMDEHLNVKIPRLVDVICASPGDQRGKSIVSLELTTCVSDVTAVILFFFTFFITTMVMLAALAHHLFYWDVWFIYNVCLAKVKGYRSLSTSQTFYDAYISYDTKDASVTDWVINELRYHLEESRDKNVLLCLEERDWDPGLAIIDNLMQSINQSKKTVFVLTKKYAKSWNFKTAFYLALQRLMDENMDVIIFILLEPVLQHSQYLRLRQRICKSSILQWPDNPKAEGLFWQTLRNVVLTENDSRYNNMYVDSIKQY
As to the kind of experiment: Inhibition of human TLR8 expressed in HEK-Blue cells assessed as inhibition of R848-induced NF-kappaB activation at 20 uM measured after 24 hrs by quanti-blue based SEAP reporter gene assay. Type of data set: cell-based. A digest of the protocol: (§1)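 HEK-Blue SEAP format: 4 × 10⁴ cells/well in DMEM with ligand plus compound, 24 h at 37 °C. Supernatant mixed with QUANTI-Blue up to 1 h, then A620 read. Ligands: Pam3CSK4 100 ng/mL (TLR1/2), Pam2CSK4 100 ng/mL (TLR2/6), poly(I:C) 5 µg/mL (TLR3), LPS 20 ng/mL (TLR4), flagellin 50 ng/mL (TLR5), R848 1 µg/mL (TLR7), R848 2 µg/mL (TLR8), ODN2006 0.5 µM (TLR9). Mean ± s.d.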
On the technique in general: A reporter such as luciferase makes a cellular process visible.

In data set [2] the target is T1, Toll-like receptor 8 (Homo sapiens). As to the kind of experiment: Inhibition of TLR8 in human monocytes assessed as reduction in R848-induced p65 nuclear translocation up to 5 uM measured after 2 hrs by Western blot analysis. Format: cell-based. A digest of the protocol: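 Monocyte cell lines, 2 × 10⁶/well, differentiated with PMA 100 ng/mL for 24 h. After washes, cells in unsupplemented RPMI received R848 1 µg/mL with varying compound concentrations for 2 h. Nuclear/cytoplasmic fractions extracted and resolved on 10% SDS-PAGE. Blots probed for p65, TRAF3 and p-IRAK4 (1:1000); lamin A/C (nuclear) and β-actin (cytoplasmic) as loading controls.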
For orientation: Immunoblotting shows a protein as a band on a membrane.

Data set [3] deals with T2, Toll-like receptor 8 (Homo sapiens, UniProt Q9NR97).
T2 sequence (Q9NR97 whole entry): T1 sequence (whole entry)
The data set can be described thus: Binding affinity to human TLR8 ectodomain by isothermal titration calorimetry. Put shortly:
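ITC at 298 K in 25 mM MES pH 5.5, 0.20 M NaCl, 5% DMSO. The protein was the human TLR8 ectodomain (residues 27–827). 100 µM compound was titrated into 10 µM hTLR8 as one 0.4 µL injection followed by 18 × 2 µL injections, 120 s apart. Integrated peaks were fitted for Kd.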
(Isothermal titration calorimetry measures the heat released or taken up as one component is titrated into another.)

Data set [4] in a line: Cytotoxicity against HEK-Blue cells expressing human TLR8 assessed as reduction in cell viability up to 100 uM measured after 24 hrs by CCK8 assay. Type of data set: cell-based. Put shortly:
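CCK-8 viability: compounds incubated 24 h at 37 °C with HEK-Blue TLR8 cells (4 × 10⁴ cells/well) or PBMCs (3 × 10⁶ cells/mL). CCK-8 was added at 1:10 for up to 2 h, then absorbance read at 450 nm. Values normalized to untreated cells as 100% survival.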

Data set [5] concerns the target Toll-like receptor 3 (Homo sapiens) (UniProt O15455). As to the kind of experiment: Inhibition of human TLR3 expressed in HEK-Blue cells assessed as inhibition of poly(I/C)-induced NF-kappaB activation at 20 uM measured after 24 hrs by quanti-blue based SEAP reporter gene assay. Format: cell-based. A digest of the protocol: as §1
Data set [6] has as its target T1, Toll-like receptor 8 (Homo sapiens). As to the kind of experiment: Inhibition of TLR8 in human PBMC assessed as reduction in R848-induced TNFalpha production measured after 24 hrs by ELISA. A digest of the protocol:
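PBMCs from healthy donors isolated by density gradient centrifugation and cultured at once at 3 × 10⁶ cells/mL in RPMI 1640. Cells received R848 and varying compound concentrations for 24 h. Supernatants spun 10 min at 4 °C, frozen at −80 °C, and TNF-α measured by ELISA.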

Data set [7] addresses T2, Toll-like receptor 8. The data set can be described thus: (§2) Inhibition of human TLR8 expressed in HEK-Blue cells assessed as inhibition of R848-induced NF-kappaB activation measured after 24 hrs by quanti-blue based SEAP reporter gene assay. Format: cell-based.
The target of data set [8] is T1, Toll-like receptor 8 (Homo sapiens). Described as §2. Format: cell-based.
For data set [9] the target is unchanged. The data set can be described thus: Inhibition of human TLR8 expressed in HEK-Blue cells assessed as inhibition of R848-induced IL-8 mRNA level at 1 uM measured after 8 hrs by Trizol reagent based qRT-PCR analysis. Format: cell-based. A digest of the protocol: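 RT-qPCR: HEK-Blue TLR8 cells seeded at 1 × 10⁶/well and grown 24 h, then switched to serum-free medium. Treated with R848 4 µg/mL ± compound 1 µM for 8 h. Total RNA extracted with TRIzol, reverse transcribed, TNF-α and IL-8 mRNA quantified. Three independent biological replicates, mean ± s.d.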

Data set [10] shares this target. The data set can be described thus: Inhibition of TLR8 in human monocytes assessed as reduction in R848-induced IL6 production measured after 24 hrs by ELISA. Type of data set: cell-based. A digest of the protocol:
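Human monocyte cell lines in RPMI 1640 with 10% FBS and 0.05 mM 2-mercaptoethanol, 1 × 10⁶/well, 24 h. After PBS washes, fresh RPMI added with R848 1 µg/mL and varying compound concentrations for 24 h. Supernatant TNF-α, IL-6 and IL-1β measured by ELISA.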

In data set [11] the target is Toll-like receptor 1/2 (Homo sapiens) (UniProt O60603+Q15399). As to the kind of experiment: Inhibition of human TLR1/2 expressed in HEK-Blue cells assessed as inhibition of Pam3CSK4-induced NF-kappaB activation at 20 uM measured after 24 hrs by quanti-blue based SEAP reporter gene assay. Type of data set: cell-based. Put shortly: as §1

Each structure is given as a SMILES string. Activity calls are given as the source filed them. The calls are words filed in the database; no cut-off is given here.

Sequence of Toll-like receptor 3 (Homo sapiens) (O15455 whole entry): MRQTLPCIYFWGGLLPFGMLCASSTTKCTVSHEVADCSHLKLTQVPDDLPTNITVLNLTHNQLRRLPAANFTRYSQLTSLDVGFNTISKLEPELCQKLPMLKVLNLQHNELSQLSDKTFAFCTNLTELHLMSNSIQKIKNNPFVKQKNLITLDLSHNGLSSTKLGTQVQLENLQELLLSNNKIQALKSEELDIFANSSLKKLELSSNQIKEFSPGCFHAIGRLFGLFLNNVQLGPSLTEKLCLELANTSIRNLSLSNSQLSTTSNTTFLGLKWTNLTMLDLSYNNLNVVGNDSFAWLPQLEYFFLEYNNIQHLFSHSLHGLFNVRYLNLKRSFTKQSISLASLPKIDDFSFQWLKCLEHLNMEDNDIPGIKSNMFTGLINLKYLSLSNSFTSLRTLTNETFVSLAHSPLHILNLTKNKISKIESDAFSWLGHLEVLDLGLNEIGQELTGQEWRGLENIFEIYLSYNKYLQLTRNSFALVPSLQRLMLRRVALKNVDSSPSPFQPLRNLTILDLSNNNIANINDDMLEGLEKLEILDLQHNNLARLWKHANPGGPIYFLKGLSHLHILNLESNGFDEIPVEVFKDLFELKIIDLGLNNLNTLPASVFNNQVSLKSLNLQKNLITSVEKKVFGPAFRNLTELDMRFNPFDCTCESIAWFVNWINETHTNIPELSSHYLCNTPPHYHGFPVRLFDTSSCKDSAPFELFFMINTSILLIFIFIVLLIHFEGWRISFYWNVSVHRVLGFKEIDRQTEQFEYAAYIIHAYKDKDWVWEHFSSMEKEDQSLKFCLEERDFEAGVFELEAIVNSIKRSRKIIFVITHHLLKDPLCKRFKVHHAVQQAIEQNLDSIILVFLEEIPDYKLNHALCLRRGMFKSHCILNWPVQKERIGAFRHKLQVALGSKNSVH

As to `CSc1nnc(CCCO)n1-c1cc(C)c(C)c(C)c1`, the inhibition result in [1], in [2] and in data set [9] was “Active” each time. Binding in data set [3] was put at a Kd of 225 nM. Also, the Activity entry in [4] is given as “Non-Toxic”. For the same compound, the inhibition entry in [5] and in [11] was “inactive” in each case. In addition, the inhibition result in data set [6], in data set [8] and in [10] was “Dose-dependent effect” each time. In addition, the IC50 (as a rule, the concentration that inhibits the measured activity by half) in [7] was 30 nM.
